Results published in ChEMBL document CHEMBL1123860, “C1- and C3-methyl-substituted derivatives of 7-hydroxy-2-(di-n-propylamino)tetralin: activities at central dopamine receptors” (1987).
“And” between values parts separate entries of the source, which are not always exact repeats. Equal entries are not always repeated. The source made the active and inactive calls. No cut-off for these calls is given here.

Experiments:
[1] = species on record: Rattus norvegicus; assay: Effect on half-maximal decrease of DOPA formation in rat limbic regions; type: functional; settings: Limbic system
[2] = species on record: Rattus norvegicus; assay: Tested for locomotor activity by measuring accumulated counts/30 min in reserpine-pretreated rats; type: functional
Procedure, shortened: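 Rats given reserpine 5 mg/kg sc 18 h beforehand, then test drug sc immediately before the session. Motor activity recorded by photocell motility meter as accumulated counts over 30 min, mean ± SEM (n = 3–4). Reserpine controls were used; Student's t test. Injection volume 5 mL/kg at roughly neutral pH.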

[3] = species on record: Rattus norvegicus; assay: Effect on half-maximal decrease of DOPA formation in rat limbic regions; In active (no significant effect […]); type: functional; settings: Limbic system
[4] = species on record: Rattus norvegicus; assay: Effect on half-maximal decrease of DOPA formation in rat striatal regions; type: functional
[5] = species on record: Rattus norvegicus; assay: Tested for locomotor activity by measuring accumulated counts/30 min in reserpine-non-pretreated rats; type: functional
Procedure, shortened: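 Nonpretreated rats were injected with test drug 5 min before a photocell motility session, and counts were accumulated over 30 min. Activity expressed as percent of saline controls, mean ± SEM (n = 3–5), compared by Student's t test. Injections were 5 mL/kg at approximately neutral pH.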

[6] = species on record: Rattus norvegicus; assay: Effect on half-maximal decrease of DOPA formation in rat striatal regions; In active (no significant effect […]); type: functional, organism-based
[7] = test system: Rattus norvegicus; assay: Effect on half-maximal decrease of DOPA formation in rat limbic regions; In active (no significant decrease at […] sc); type: functional, organism-based; settings: Limbic system

SMILES | ED50 [1] | No. of counts [2] | ED50 [3] | ED50 [4] | No. of counts [5] | ED50 [6] | ED50 [7] | ED50 ([3]; ip)
CCCN(CCC)[C@H]1Cc2cc(O)ccc2C[C@H]1C | 11 µmol/kg | 331 counts/30 min | inactive | 7.5 µmol/kg | 119% | inactive | – | –
CCCN(CCC)[C@H]1Cc2cc(O)ccc2C[C@@H]1C | – | 35 counts/30 min | inactive | – | 89% | inactive | – | –
CCCN(CCC)[C@H]1Cc2cc(OC)ccc2CC1C (stereo partly specified) | – | – | inactive | – | 96% | inactive | – | –
CCCN(CCC)[C@@H]1CCc2ccc(O)cc2C1 | 0.01 µmol/kg | 46 counts/30 min | – | 0.01 µmol/kg | – | – | – | –
CCCN[C@H]1Cc2cc(OC)ccc2CC1C (stereo partly specified) | – | – | inactive | – | 128% | inactive | – | –
CCCN(CCC)[C@@H]1CCc2ccc(OC)cc2C1C (single isomer, unassigned; 5) [listing 1 of 2 here] | – | 4 counts/30 min | – | – | 109% and 92% | – | – | –
CCCN(CCC)[C@@H]1CCc2ccc(OC)cc2C1C (single isomer, unassigned; 5) [listing 2 of 2 here] | – | – | inactive | – | – | inactive | inactive | –
CCCN(CCC)[C@@H]1CCc2ccc(O)cc2C1C (single isomer, unassigned; 6) [listing 1 of 2 here] | – | 14 counts/30 min and 17 counts/30 min | – | – | 126% and 136% | – | – | –
CCCN(CCC)[C@@H]1CCc2ccc(O)cc2C1C (single isomer, unassigned; 6) [listing 2 of 2 here] | – | – | inactive | – | – | inactive | – | –
CCCN(CCC)[C@@H]1CCc2ccc(OC)cc2C1C (single isomer, unassigned; 9) [listing 1 of 2 here] | – | – | – | 1.3 µmol/kg | 38% and 28% | – | – | 0.9 µmol/kg
CCCN(CCC)[C@@H]1CCc2ccc(OC)cc2C1C (single isomer, unassigned; 9) [listing 2 of 2 here] | – | – | inactive | – | – | inactive | – | –
CCCN(CCC)[C@@H]1CCc2ccc(O)cc2C1C (single isomer, unassigned; 10) [listing 1 of 2 here] | – | 50 counts/30 min and 20 counts/30 min | – | – | – | – | – | –
CCCN(CCC)[C@@H]1CCc2ccc(O)cc2C1C (single isomer, unassigned; 10) [listing 2 of 2 here] | – | – | inactive | – | – | inactive | – | –
CCCN[C@@H]1CCc2ccc(O)cc2C1C (single isomer, unassigned; (+)) | 1.4 µmol/kg | 59 counts/30 min | – | 1.2 µmol/kg | – | – | – | –
CCCN[C@@H]1CCc2ccc(O)cc2C1C (single isomer, unassigned; (-)) [listing 1 of 2 here] | – | 8 counts/30 min | – | – | – | – | – | –
CCCN[C@@H]1CCc2ccc(O)cc2C1C (single isomer, unassigned; (-)) [listing 2 of 2 here] | – | – | inactive | – | – | inactive | – | –
CN1CCc2cccc3c2[C@H]1Cc1ccc(O)c(O)c1-3 [APOMORPHINE] | 0.04 µmol/kg | 366 counts/30 min | – | 0.04 µmol/kg | 227% | – | – | –
O=C(CCCN1CCC(O)(c2ccc(Cl)cc2)CC1)c1ccc(F)cc1 [HALOPERIDOL] | 0.19 µmol/kg | – | inactive | 0.19 µmol/kg | 3% | inactive | – | –
